# KCNQ1 pot: human KCNQ1 channel potentiation or activation. P51787. CHO-K1 KCNQ1, thallium flux FluxOR fluorescence; hits give high values. B-score at 10 µM. hit rate 0.35% among 310,000;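 active means fluorescence ratio B-score, a plate-corrected score, at least three library SD, with initial intensity B-score within 5 SD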
#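 System: CHO-K1 cells stably expressing KCNQ1 / Medium: assay buffer for compound exposure, DMSO matched across wells / Reagent: thallium- and potassium-containing depolarizing buffer / Compound: one concentration, matched DMSO / Incubation: 20 min compound pretreatment at room temperature / Measured by: kinetic FluxOR fluorescence, 10 s baseline plus 110 s post-stimulus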
# Kir21 inh: Kir2.1 (mouse) channel inhibition; HEK293-Kir2.1, FluxOR thallium flux fluorescence; hits give low values; hit rate 0.85% among 310,000; B-score at 10 µM; P35561;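 active means fluorescence ratio B-score at or below minus 3 SD of library scores, with starting-brightness B-score within 2 SD, cut at about -4.2 in these data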;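 further: channel flux triggered by added potassium and thallium sulfate stimulus; B-score of peak minus minimum fluorescence over baseline after thallium stimulus; more negative B-score means stronger Kir2.1 block with less thallium influx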
# KCNK3 block: human KCNK3 channel inhibition, primary screen | O14649 | CHO-KCNK3 thallium flux, FluxOR fluorescence; hits give low values | B-score at 10 µM | hit rate 0.84% among 340,000 | AID 602410;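 active means B-score under library mean minus 4 SD, starting fluorescence ratio at most library mean plus 5 SD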;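 further: more negative B-score means stronger inhibition of thallium flux through KCNK3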
# hERG protect: hERG (human) protection from proarrhythmic block. Q12809. CHO-hERG, FluxOR thallium flux, dofetilide IC70 present. activation (rescue from dofetilide block), less the hit threshold, % at 10 µM. hit rate 0.51% among 310,000. AID 1511;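 active means activation above the mean of controls blocked by dofetilide plus 5 SD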;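 further: thallium influx through hERG after potassium depolarization seen as dye fluorescence rise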
# KCNQ1 block: human KCNQ1 channel inhibition. P51787. CHO-K1 KCNQ1, FluxOR thallium flux fluorescence; hits give high values. B-score at 10 µM. hit rate 1.3% among 310,000. AID 2642;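 active means compounds whose thallium flux B-score, printed positive for inhibition, exceeds three library SD while starting fluorescence stays within three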;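 further: channel opened by potassium depolarization with thallium stimulus after 20 min compound exposure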
# KCNK9 inh: blocks the human KCNK9 two-pore domain potassium channel; hit rate 1.2% among 310,000; B-score at 10 µM; HEK293 KCNK9, FluxOR thallium flux fluorescence; hits give low values;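 active means ratio B-score over 3 SD below the library mean, with starting fluorescence within 5 SD of its mean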;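 further: negative B-score means less thallium flux so channel inhibition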
# KCNK9 inh conf: confirmation of human KCNK9 potassium channel inhibitors. hit rate 43% among 4,900. inhibition, % at 10 µM. shares compounds with KCNK9 inh. HEK293 KCNK9 cells, FluxOR thallium flux fluorescence;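 active means thallium signal inhibited by more than 5 SD of the compound-free buffer control wells, on both duplicate plates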;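 further: 0% = assay buffer control wells without compound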
# Kir21 sel: tests whether KCNK9 modulators also affect mouse Kir2.1. shares compounds with KCNK9 inh. Kir2.1 cells, FluxOR thallium flux fluorescence. inhibition, % at 10 µM. hit rate 4% among 4,900;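 active means thallium signal drop more than 5 SD beyond the mean of the no-compound control wells, seen in both duplicate plates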;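 further: signal is fluorescence rise after thallium addition divided by baseline fluorescence; plate controls were assay buffer only for no effect and full block by chlorpromazine control for full effect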
# HEK293 Tl ctr: second counter-screen for KCNK9 modulators: effect in non-induced cells. hit rate 40% among 4,900. inhibition, % at 10 µM. AID 492997. non-induced KCNK9-HEK293, FluxOR thallium flux. shares compounds with KCNK9 inh;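 active means thallium signal drop beyond 5 SD of the untreated control mean, on both duplicate plates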;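 further: plate controls were buffer only IC0 wells for no effect and SID17386958 at its maximal inhibitory level for full effect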
# * = called active by the depositor; i = inactive; / = not tested or not shown. An excerpt weighted towards active compounds, which were near 3.7% of everything screened.
SMILES,KCNQ1 pot,Kir21 inh,KCNK3 block,hERG protect,KCNQ1 block,KCNK9 inh,KCNK9 inh conf,Kir21 sel,HEK293 Tl ctr
CCCCNC(=O)c1c(CSc2ccccc2)noc1C(=O)NCc1ccccc1,i,-0.03,i,-6.6,i,i,i,i,i
CCOc1ccc(N=C2SCCCN2C(=O)c2c(CC)noc2C)cc1,i,3.45,i,-6.5,i,i,/,/,/
O=C(NCc1ccc2c(c1)OCO2)c1cccc(F)c1,i,-0.48,i,-5.5,i,i,/,/,/
COc1ccc(-c2cc(=O)n(-c3ccc([N+](=O)[O-])cc3)[nH]2)cc1,i,-0.4,i,-11.1,i,i,i,i,i
COc1ccc(C(=O)Nc2ccccc2C(N)=O)cc1,i,0.3,i,-6.9,i,i,/,/,/
CCCNC(=O)OC[C@H]1O[C@H](CCO/N=C/[C@@H](OC)[C@H](C)/C=C/CC(=O)OC)C=C[C@@H]1Oc1ccc(OC)cc1,i,-0.82,/,-3.7,i,i,i,i,i
CCCCc1c(O)nc(SCC(=O)c2ccccc2)n(-c2ccccc2OC)c1=O,i,-0.63,i,-18.6,i,-12.9*,51.0%*,i,25.0%*
O=c1c2ccccc2c(-c2cccc(C(F)(F)F)c2)nn1-c1ccccc1,i,0.09,i,-11.0,i,-8.83*,37.5%*,i,43.0%*
O=C(N/N=C/c1c[nH]c2ccccc12)c1sc2ccccc2c1Cl,i,-0.03,i,-8.8,i,i,/,/,/
CCc1ccc(-c2nn(-c3ccccc3)cc2C2SCC(=O)N2Cc2ccco2)cc1 (centres undefined),i,0.03,i,-9.9,i,i,i,i,i
O=C1CCC/C(=N/NC(=O)c2ccc(CN3c4cccc5cccc(c45)S3(=O)=O)cc2)C1,i,0.05,i,-7.2,i,i,/,/,/
FC(F)(F)c1ccc(CSc2nccn2-c2ccccc2)cc1,i,-4.57*,i,-14.5,i,i,i,i,i
O=c1[nH]cc(S(=O)(=O)N2CCCc3ccccc32)c(=O)[nH]1,i,0.06,i,-5.0,i,i,/,/,/
NC(=O)c1cc([N+](=O)[O-])ccc1NCc1ccc(N)cc1,/,/,i,/,/,/,/,/,/
O=C(Nc1cccc(S(=O)(=O)N2CCCCCC2)c1)C1CCN(C(=O)c2ccc(F)cc2)CC1,i,0.03,i,-16.7,i,i,i,i,i
CC(C)(CCc1ccccn1)C(=O)CCCc1ccccn1,/,/,i,/,/,/,/,/,/
COc1ccc(C(=O)Nc2ccccc2C(=O)N/N=C/c2cccc3ccccc23)cc1,i,1,i,-13.8,i,-8.45*,61.0%*,i,37.0%*
COc1ccccc1C(=O)C1CCCN(C(=O)c2cccc(Cn3cccn3)c2)C1 (centres undefined),i,0.23,i,-8.3,i,i,/,/,/
Cc1cc(S(=O)(=O)N2CCCC(N(C)CCc3ccccn3)C2)c(C)cc1Cl (centres undefined),i,-4.18,i,-17.5,i,i,i,i,i
O=C(Nc1ccc2c(c1)OCO2)c1ccc(Br)c(S(=O)(=O)N2CCCC2)c1,i,0.54,i,-5.6,i,-8.73*,i,i,i
CCOC(=O)C1=C(CSc2nc(-c3ccccc3)ccc2C#N)OC(N)=C(C#N)C1c1cccnc1 (centres undefined),i,0.13,-16.6*,-10.8,i,-18.5*,68.5%*,i,40.5%*
CCOC(=O)/C(=C\Nc1ccc(OC(F)(F)F)cc1)Sc1ncc(C(F)(F)F)cc1Cl,i,-1.37,i,-8.7,i,i,i,i,i
COC(=O)C1=C(N)Oc2cc(C)n(Cc3ccco3)c(=O)c2C1c1cccc(Cl)c1 (centres undefined),i,-0.17,i,-3.9,i,-13.5*,46.5%*,i,45.0%*
